The source of these data is ChEMBL document CHEMBL2331160, “Trimeric hemibastadin congener from the marine sponge Ianthella basta” (J Nat Prod, 2013).

One experiment deals with Focal adhesion kinase 1 (Homo sapiens, UniProt Q05397). In words: Inhibition of FAK (unknown origin). The gist of the method:
(§1)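 Biochemical (cell-free) assay within a panel of 24 protein kinases. Results reported as IC50 values. Procedure as described in earlier work.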

The next experiment has as its target Insulin receptor (Homo sapiens, UniProt P06213). In words: Inhibition of INSR (unknown origin). A digest of the protocol: as §1
For experiment [1], the target named is Receptor tyrosine-protein kinase erbB-2 (Homo sapiens, UniProt P04626). The experiment in a line: Inhibition of ERBB2 (unknown origin). The gist of the method:
as §1

Experiment [2] addresses Epidermal growth factor receptor (Homo sapiens, UniProt P00533). In words: Inhibition of EGFR (unknown origin). The gist of the method: as §1
Experiment [3] deals with Mitogen-activated protein kinase kinase kinase 8 (Homo sapiens, UniProt P41279). The experiment in a line: Inhibition of COT (unknown origin). The gist of the method:
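Biochemical (cell-free) assay using a panel of 24 protein kinases. The read-out was the IC50.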

For experiment [4], the target named is Cyclin-dependent kinase 4/cyclin D1 (Homo sapiens, UniProt P11802). In words: Inhibition of CDK4/cyclin-D1 (unknown origin). The experiment is classed as protein-complex assay. The gist of the method:
as §1

Experiment [5] deals with Serine/threonine-protein kinase B-raf (Homo sapiens, UniProt P15056, V600E). The experiment in a line: Inhibition of B-RAF V600E mutant (unknown origin). A digest of the protocol:
as §1

The next experiment concerns the target Aurora kinase B (Homo sapiens, UniProt Q96GD4). The experiment in a line: Inhibition of aurora-B (unknown origin). The gist of the method:
as §1

In another experiment the target is T1, Aurora kinase A (Homo sapiens, UniProt O14965).
T1 sequence (O14965 whole entry): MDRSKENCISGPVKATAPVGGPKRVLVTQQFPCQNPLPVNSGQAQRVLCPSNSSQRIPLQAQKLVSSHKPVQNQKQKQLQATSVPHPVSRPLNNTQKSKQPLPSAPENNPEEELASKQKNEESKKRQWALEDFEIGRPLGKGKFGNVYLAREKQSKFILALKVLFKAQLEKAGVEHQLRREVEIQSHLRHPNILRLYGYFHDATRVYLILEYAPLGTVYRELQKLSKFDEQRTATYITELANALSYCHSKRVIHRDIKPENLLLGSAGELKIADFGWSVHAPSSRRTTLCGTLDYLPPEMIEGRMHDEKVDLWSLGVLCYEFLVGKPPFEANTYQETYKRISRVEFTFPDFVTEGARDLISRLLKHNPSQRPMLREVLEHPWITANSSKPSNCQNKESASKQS
The experiment in a line: Inhibition of aurora-A (unknown origin). A digest of the protocol: as §1

Experiment [6] deals with T2, NUAK family SNF1-like kinase 1 (Homo sapiens, UniProt O60285).
T2 sequence (O60285 whole entry): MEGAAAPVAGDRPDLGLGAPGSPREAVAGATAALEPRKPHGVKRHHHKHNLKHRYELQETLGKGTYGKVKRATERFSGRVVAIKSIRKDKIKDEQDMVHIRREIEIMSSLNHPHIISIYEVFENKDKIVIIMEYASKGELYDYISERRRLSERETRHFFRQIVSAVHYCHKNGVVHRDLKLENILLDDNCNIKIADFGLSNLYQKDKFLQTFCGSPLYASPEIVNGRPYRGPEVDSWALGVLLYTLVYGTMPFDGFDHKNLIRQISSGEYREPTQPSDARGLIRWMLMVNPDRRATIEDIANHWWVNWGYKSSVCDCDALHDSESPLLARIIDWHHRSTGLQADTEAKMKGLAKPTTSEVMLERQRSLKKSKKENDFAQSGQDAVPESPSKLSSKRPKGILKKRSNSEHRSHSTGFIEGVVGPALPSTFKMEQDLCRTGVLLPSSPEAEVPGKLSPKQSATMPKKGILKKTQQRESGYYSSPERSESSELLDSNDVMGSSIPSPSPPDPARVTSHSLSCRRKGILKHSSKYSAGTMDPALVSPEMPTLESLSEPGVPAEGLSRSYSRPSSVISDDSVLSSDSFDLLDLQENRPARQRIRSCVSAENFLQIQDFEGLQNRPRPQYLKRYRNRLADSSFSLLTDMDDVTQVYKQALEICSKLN
The experiment in a line: Inhibition of ARK5 (unknown origin). The gist of the method: as §1

A further experiment relates to L5178Y. The experiment in a line: Cytotoxicity against mouse L5178Y cells assessed as inhibition of cell proliferation by MTT assay. It counts as functional, cell-based. For orientation: Tetrazolium dyes change colour on reduction, which living cells bring about.
The target of experiment [7] is Vascular endothelial growth factor receptor 2 (Homo sapiens, UniProt P35968). In words: Inhibition of VEGFR2 (unknown origin). A digest of the protocol: as §1
Experiment [8] addresses Vascular endothelial growth factor receptor 3 (Homo sapiens, UniProt P35916). In words: Inhibition of VEGFR3 (unknown origin). The gist of the method:
as §1

Another experiment deals with Angiopoietin-1 receptor (Homo sapiens, UniProt Q02763). In words: Inhibition of TIE2 (unknown origin). A digest of the protocol:
as §1

Experiment [9] has as its target Proto-oncogene tyrosine-protein kinase Src (Homo sapiens, UniProt P12931). In words: Inhibition of SRC (unknown origin). A digest of the protocol:
as §1

Experiment [10] deals with T3, Serine/threonine-protein kinase PLK4 (Homo sapiens, UniProt O00444).
T3 sequence (O00444 whole entry): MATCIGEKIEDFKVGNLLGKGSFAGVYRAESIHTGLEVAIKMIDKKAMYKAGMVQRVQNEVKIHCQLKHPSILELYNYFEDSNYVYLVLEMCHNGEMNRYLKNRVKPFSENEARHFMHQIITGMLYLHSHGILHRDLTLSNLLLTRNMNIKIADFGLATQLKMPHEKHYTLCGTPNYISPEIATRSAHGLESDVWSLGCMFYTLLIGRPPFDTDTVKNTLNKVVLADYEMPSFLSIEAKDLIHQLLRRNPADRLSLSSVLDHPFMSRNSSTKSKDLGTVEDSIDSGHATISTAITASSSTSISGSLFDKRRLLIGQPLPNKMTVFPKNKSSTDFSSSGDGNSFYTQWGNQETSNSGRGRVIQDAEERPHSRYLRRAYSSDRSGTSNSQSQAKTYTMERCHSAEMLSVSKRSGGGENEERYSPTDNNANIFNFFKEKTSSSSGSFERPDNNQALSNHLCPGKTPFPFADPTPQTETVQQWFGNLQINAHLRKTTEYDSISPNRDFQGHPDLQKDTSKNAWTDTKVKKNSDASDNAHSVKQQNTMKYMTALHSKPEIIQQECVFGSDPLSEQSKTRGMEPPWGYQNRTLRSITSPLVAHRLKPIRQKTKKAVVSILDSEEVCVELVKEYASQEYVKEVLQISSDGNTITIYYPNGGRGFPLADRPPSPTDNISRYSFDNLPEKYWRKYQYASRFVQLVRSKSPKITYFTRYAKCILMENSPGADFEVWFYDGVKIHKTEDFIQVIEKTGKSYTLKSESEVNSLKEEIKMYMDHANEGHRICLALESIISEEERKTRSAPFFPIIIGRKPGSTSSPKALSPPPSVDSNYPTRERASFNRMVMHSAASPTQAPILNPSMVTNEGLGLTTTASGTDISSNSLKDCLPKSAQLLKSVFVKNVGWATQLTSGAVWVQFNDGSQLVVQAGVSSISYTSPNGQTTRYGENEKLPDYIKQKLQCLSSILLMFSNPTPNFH
In words: Inhibition of SAK (unknown origin). A digest of the protocol:
as §1

The target of experiment [11] is Hepatocyte growth factor receptor (Homo sapiens, UniProt P08581). In words: Inhibition of MET (unknown origin). The gist of the method: as §1
Experiment [12] deals with Insulin-like growth factor 1 receptor (Homo sapiens, UniProt P08069). The experiment in a line: Inhibition of IGF1R (unknown origin). A digest of the protocol: as §1

The structures appear in SMILES notation. Activity calls are given as the source filed them. No cut-off for these calls is given here.

Sequence of Serine/threonine-protein kinase B-raf (P15056 2-766 V600E limits assumed): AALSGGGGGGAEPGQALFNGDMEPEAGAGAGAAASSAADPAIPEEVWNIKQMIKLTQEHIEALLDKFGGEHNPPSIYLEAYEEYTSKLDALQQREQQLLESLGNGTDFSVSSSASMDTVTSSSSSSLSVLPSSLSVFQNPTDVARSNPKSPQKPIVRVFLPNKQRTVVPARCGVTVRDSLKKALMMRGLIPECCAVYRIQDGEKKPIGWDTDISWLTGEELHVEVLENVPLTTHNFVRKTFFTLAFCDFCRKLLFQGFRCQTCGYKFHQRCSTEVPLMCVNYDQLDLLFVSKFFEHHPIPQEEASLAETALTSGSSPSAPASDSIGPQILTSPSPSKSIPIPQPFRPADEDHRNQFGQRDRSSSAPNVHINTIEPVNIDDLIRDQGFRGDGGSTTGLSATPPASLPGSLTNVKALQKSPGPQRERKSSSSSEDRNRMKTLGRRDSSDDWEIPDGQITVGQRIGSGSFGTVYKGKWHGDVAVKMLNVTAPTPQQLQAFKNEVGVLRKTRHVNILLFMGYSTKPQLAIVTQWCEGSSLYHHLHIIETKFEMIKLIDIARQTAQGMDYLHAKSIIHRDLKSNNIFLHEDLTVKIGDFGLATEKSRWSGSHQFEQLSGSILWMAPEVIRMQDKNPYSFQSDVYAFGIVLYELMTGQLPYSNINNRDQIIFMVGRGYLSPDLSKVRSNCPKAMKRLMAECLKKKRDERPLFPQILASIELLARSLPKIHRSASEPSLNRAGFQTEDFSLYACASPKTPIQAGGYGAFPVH
Sequence of Cyclin-dependent kinase 4/cyclin D1 (P11802 whole entry): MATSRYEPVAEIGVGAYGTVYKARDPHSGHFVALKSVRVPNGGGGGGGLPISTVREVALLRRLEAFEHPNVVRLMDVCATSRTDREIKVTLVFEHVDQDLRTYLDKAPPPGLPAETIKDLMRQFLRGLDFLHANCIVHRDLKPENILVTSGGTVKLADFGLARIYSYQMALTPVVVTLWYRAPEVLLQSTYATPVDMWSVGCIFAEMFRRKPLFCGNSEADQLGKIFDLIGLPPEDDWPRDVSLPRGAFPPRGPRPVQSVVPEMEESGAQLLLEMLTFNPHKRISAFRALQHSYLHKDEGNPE
Sequence of Cyclin-dependent kinase 4/cyclin D1 (P24385 whole entry, further chain): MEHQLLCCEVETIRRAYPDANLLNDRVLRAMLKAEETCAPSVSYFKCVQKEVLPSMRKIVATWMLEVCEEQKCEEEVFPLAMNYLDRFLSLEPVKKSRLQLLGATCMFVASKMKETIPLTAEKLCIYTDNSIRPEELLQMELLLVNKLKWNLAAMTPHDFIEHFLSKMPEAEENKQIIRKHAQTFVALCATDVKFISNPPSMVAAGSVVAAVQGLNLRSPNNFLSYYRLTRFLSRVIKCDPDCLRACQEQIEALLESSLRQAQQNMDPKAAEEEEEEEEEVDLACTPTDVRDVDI
Sequence of Focal adhesion kinase 1 (Q05397 whole entry): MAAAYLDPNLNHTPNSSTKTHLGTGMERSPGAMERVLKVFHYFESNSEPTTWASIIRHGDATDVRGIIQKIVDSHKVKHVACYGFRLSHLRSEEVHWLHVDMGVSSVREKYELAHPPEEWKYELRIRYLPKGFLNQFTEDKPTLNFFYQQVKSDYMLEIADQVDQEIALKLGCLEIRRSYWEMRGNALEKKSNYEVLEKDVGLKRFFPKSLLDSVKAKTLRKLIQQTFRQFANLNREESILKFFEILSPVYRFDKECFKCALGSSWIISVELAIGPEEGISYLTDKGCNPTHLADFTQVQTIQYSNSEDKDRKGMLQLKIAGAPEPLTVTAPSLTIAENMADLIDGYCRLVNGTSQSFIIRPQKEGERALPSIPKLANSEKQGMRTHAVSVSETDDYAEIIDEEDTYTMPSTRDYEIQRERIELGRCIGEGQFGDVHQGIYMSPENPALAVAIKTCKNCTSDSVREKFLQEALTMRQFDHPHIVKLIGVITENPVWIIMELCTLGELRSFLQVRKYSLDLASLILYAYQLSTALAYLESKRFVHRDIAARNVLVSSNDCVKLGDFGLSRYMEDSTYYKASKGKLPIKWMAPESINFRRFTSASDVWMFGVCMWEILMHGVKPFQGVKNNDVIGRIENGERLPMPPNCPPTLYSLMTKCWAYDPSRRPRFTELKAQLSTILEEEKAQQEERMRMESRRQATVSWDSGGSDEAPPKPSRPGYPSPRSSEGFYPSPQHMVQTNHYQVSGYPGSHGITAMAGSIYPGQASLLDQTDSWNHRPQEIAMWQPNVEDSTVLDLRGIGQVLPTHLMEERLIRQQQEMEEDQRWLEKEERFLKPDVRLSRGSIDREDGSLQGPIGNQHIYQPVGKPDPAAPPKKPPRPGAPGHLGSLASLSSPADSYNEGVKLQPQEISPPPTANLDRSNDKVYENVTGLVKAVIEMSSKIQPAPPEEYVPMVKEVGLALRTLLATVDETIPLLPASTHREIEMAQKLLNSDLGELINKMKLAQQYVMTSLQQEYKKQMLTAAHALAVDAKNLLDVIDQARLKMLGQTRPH
Sequence of Vascular endothelial growth factor receptor 3 (P35916 whole entry): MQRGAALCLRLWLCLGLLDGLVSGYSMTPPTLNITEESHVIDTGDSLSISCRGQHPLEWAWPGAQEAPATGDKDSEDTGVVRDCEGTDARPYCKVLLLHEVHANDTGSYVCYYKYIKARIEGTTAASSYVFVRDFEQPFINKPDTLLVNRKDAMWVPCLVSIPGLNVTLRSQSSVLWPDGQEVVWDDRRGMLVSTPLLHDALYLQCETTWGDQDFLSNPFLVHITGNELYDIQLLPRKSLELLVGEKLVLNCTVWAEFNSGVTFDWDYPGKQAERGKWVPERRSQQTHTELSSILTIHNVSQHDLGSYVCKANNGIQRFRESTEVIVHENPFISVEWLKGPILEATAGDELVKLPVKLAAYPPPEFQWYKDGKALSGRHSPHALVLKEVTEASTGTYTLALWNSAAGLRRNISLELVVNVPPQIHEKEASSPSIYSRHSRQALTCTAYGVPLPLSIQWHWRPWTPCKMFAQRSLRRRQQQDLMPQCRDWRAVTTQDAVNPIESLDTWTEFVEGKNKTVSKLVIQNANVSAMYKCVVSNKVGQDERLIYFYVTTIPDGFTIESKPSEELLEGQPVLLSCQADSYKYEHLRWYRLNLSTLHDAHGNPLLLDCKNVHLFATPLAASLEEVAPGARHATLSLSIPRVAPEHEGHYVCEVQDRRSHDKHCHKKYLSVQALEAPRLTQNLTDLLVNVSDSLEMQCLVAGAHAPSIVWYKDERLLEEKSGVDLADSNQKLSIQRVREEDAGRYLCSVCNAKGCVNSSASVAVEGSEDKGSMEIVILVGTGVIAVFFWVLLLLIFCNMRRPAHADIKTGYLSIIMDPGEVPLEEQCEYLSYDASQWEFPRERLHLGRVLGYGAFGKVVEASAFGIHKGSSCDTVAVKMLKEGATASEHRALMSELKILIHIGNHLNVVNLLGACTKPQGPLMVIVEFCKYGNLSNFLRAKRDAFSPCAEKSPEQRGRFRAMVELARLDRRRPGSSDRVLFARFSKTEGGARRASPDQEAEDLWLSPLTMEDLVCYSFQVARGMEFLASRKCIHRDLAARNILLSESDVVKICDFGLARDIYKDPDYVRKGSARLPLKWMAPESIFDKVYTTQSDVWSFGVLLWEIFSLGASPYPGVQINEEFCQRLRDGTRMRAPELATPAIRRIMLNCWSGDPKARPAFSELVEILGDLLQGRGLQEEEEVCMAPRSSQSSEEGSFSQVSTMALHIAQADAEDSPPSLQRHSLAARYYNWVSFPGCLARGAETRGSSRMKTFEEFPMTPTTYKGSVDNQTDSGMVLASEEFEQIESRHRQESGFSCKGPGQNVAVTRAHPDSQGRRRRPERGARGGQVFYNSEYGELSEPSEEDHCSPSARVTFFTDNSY
Sequence of Mitogen-activated protein kinase kinase kinase 8 (P41279 whole entry): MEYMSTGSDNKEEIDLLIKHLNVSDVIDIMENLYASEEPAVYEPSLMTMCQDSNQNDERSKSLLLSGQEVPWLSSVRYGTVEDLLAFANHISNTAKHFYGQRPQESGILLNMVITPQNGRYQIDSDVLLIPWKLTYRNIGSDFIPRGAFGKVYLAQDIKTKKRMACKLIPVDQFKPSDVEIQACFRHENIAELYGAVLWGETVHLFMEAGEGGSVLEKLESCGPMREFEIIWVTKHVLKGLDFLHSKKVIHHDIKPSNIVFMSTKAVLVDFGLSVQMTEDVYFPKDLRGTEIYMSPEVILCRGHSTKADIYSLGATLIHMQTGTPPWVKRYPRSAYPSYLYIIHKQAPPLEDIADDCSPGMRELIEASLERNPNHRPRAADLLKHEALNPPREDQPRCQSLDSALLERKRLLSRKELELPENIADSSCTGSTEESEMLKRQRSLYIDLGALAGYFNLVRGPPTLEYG
Sequence of Proto-oncogene tyrosine-protein kinase Src (P12931 2-536 limits assumed): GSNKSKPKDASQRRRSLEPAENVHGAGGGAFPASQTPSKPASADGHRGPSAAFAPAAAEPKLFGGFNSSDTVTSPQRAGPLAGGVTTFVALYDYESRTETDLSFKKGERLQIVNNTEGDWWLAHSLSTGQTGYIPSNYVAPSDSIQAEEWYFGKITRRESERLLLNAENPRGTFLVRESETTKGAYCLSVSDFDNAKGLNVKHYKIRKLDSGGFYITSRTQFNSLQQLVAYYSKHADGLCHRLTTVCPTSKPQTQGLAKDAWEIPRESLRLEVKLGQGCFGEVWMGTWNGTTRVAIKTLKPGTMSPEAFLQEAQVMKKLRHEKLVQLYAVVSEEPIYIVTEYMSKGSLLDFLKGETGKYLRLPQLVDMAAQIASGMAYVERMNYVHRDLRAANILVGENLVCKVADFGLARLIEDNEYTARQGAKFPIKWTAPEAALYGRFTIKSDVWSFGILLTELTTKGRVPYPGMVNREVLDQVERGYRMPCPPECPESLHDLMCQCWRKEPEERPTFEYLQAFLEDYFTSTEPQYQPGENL

One may read the IC50 as the concentration needed to halve the response being measured. As to `O=C(NCCc1ccc(O)c(Br)c1)/C(Cc1cc(Br)c(O)c(-c2cc(C/C(=N/O)C(=O)NCCc3ccc(O)c(Br)c3)cc(Br)c2O)c1)=N\O` [BASTADIN 3], the IC50 turned out to be 2.1 µM against Focal adhesion kinase 1; 2.9 µM at Insulin receptor; 2.1 µM in experiment [1]; 1.3 µM in experiment [2]; 1.6 µM in [3]; 1.5 µM in experiment [4]. Moreover, the IC50 was 2.7 µM in experiment [5]; 0.5 µM against Aurora kinase B; 0.1 µM at Aurora kinase A; 1.8 µM in [6]; 1.2 µM in [7]; 2.8 µM in experiment [8]. The IC50 against Angiopoietin-1 receptor was found to be 0.8 µM; in experiment [9], 1.9 µM; in [10] it was 4.1 µM; in experiment [11], 1.1 µM; in experiment [12] it was 2.3 µM. Moreover, in the experiment on L5178Y, the inhibition result was “inactive”.

For `O=C1N/C=C/c2ccc(c(Br)c2)Oc2cc(cc(Br)c2O)CCNC(=O)/C(=N/O)Cc2ccc(c(Br)c2)Oc2cc(cc(Br)c2O)C/C1=N\O` [BASTADIN 7], the IC50 stood at 7.3 µM on Focal adhesion kinase 1; 4.4 µM on Insulin receptor; 2.8 µM in experiment [1]; 1.5 µM in [2]; 3.3 µM in [3]; 2.6 µM in [4]. Further, the IC50 in experiment [5] amounted to 4.4 µM; on Aurora kinase B, 2.6 µM; against Aurora kinase A, 3.9 µM; in [6], 3.2 µM; in the experiment with L5178Y, 5.3 µM; in experiment [7], 1.3 µM. Moreover, the IC50 worked out at 3.2 µM in experiment [8]; 1.8 µM against Angiopoietin-1 receptor; 2 µM in [9]; 1.9 µM in experiment [10]; 2.8 µM in experiment [11]; 1.7 µM in experiment [12].

As to `O=C(NCCc1ccc(O)c(Br)c1)/C(Cc1cc(Br)c(O)c(Oc2ccc(CCNC(=O)/C(Cc3cc(Br)c(O)c(-c4cc(C/C(=N\O)C(=O)NCCc5ccc(O)c(Br)c5)cc(Br)c4O)c3)=N/O)cc2Br)c1)=N/O` [SESQUIBASTADIN 1], the IC50 at Focal adhesion kinase 1 amounted to 3.5 µM; against Insulin receptor it was 1.4 µM; in experiment [1] it was 2.1 µM; in experiment [2] it was 0.6 µM; in experiment [3] it was 1.3 µM; in [4] it was 1.4 µM. Also, the IC50 in [5] was found to be 1.7 µM; against Aurora kinase B, 2.3 µM; on Aurora kinase A, 2.6 µM; in experiment [6] it was 1.7 µM; in experiment [7], 0.6 µM; in experiment [8], 1.6 µM. The IC50 against Angiopoietin-1 receptor came to 0.6 µM; in experiment [9], 0.7 µM; in [10] it was 0.7 µM; in [11] it was 0.8 µM; in experiment [12], 1 µM. In addition, the inhibition result in the experiment with L5178Y was “inactive”.
